This is an account of results in ChEMBL document CHEMBL1155469, “Peptide nucleic acids conjugated to short basic peptides show improved pharmacokinetics and antisense activity in adipose tissue” (J Med Chem, 2010).

Data set [1] relates to Mus musculus. Kind of data set: Toxicity in Balb/C mouse assessed as change in serum AST levels at 10 to 40 mg/kg, ip administered thrice a week for 2 weeks measured 48 hrs after last dose. Further details: dose 10-40 mg/kg, route intraperitoneal. It counts as organism-based. As to conditions: in vivo. The gist of the method: (§1)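 Male Balb/c mice, 6–8 wk, n=4/group, received compound i.p. in PBS (10 ul/g) 3x/wk for 2 wk. Body weight was monitored throughout. At 48 h after the last dose, mice were anesthetized with isoflurane and bled by cardiac puncture. Serum AST, ALT, BUN, bilirubin, glucose and triglycerides were compared with the saline group. ALT rise below 2x normal was counted as absent.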

In data set [2] the test system is Mus musculus. Kind of data set: Toxicity in Balb/C mouse assessed as change in serum triglyceride levels at 10 to 40 mg/kg, ip administered thrice a week for 2 weeks measured 48 hrs after last dose. It counts as organism-based. On the set-up: dose 10-40 mg/kg, route intraperitoneal. As to conditions: in vivo. The gist of the method: as §1
For data set [3], the system named is Mus musculus. Kind of data set: Acute toxicity in Balb/C mouse assessed as change in organ weight at 25 mg/kg, ip administered BID for 5 days measured 48 hrs after last dose. The data set is classed as organism-based. As to conditions: in vivo. On the set-up: dose 25 mg/kg, route intraperitoneal. The gist of the method: (§2)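 Male Balb/c mice aged 6–8 weeks, n=4 per group, dosed i.p. with compound suspended in PBS and filter sterilized, 10 ul/g body weight. Body weight tracked throughout the live phase. Under isoflurane anaesthesia, terminal cardiac-puncture bleed; serum taken for transaminases and other chemistries. Sacrifice by cervical dislocation 48 h after last dose, with liver and spleen weighed at necropsy. Kidneys examined by histopathology.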

Data set [4] relates to Mus musculus. Kind of data set: Toxicity in Balb/C mouse assessed as change in serum ALT levels at 10 to 40 mg/kg, ip administered thrice a week for 2 weeks measured 48 hrs after last dose. It counts as organism-based. On the set-up: dose 10-40 mg/kg, route intraperitoneal. As to conditions: in vivo. Summed up: as §1
Data set [5] relates to Mus musculus. Briefly: Toxicity in Balb/C mouse assessed as increase in spleen weight at 40 mg/kg, ip administered thrice a week for 2 weeks measured 48 hrs after last dose. It counts as organism-based. On the set-up: dose 40 mg/kg, route intraperitoneal. As to conditions: in vivo. Summed up: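 Male Balb/c mice, 6–8 wk, n=4/group, were dosed i.p. in PBS 3x/wk for 2 wk at 40 mg/kg. They were killed by cervical dislocation 48 h after the last dose. Spleen weight was taken at necropsy and compared with the saline-treated group.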

Data set [6] has as its system Mus musculus. Kind of data set: Inhibition of PTEN expression in Balb/C mouse liver at 10 to 40 mg/kg, ip administered thrice a week for 2 weeks measured 48 hrs after last dose by Western blot analysis. The data set is classed as functional, organism-based. Summed up:
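Male Balb/c mice, 6–8 wk, n=4/group, dosed i.p. in PBS 3x/wk for 2 wk and killed 48 h after the last dose. Tissue was homogenized in RIPA buffer with protease inhibitors, and protein was measured by Lowry assay. Lysates were run on 10% PAGE and blotted to PVDF. Blots were probed with rabbit anti-PTEN (1:1000) and HRP anti-rabbit (1:2500), with ECL detection.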

Data set [7] has as its system Mus musculus. Briefly: Inhibition of PTEN expression in Balb/C mouse kidney assessed as upregulation of isoform lacking exon at 40 mg/kg, ip administered thrice a week for 2 weeks measured 48 hrs after last dose […]. The data set is classed as functional. On the set-up: scale not given: the % may be the effect or the level left. As to conditions: route intraperitoneal. A general note: In western blotting, separated proteins are transferred to a membrane and probed.

Data set [8] relates to Mus musculus. Kind of data set: Inhibition of PTEN expression in Balb/C mouse kidney assessed as reduction of full length transcript at 40 mg/kg, ip administered thrice a week for 2 weeks measured 48 hrs after last dose […]. It counts as functional. Further details: scale not given: the % may be the effect or the level left. As to conditions: route intraperitoneal.
Data set [9] relates to Mus musculus. Kind of data set: Toxicity in Balb/C mouse assessed as change in serum bilirubin levels at 10 to 40 mg/kg, ip administered thrice a week for 2 weeks measured 48 hrs after last dose. It counts as organism-based. As to conditions: in vivo. Further details: dose 10-40 mg/kg, route intraperitoneal. The gist of the method:
as §1

Data set [10] deals with Mus musculus. Kind of data set: Toxicity in Balb/C mouse assessed as change in body weight at 10 to 40 mg/kg, ip administered thrice a week for 2 weeks measured 48 hrs after last dose. Further details: dose 10-40 mg/kg, route intraperitoneal. The data set is classed as organism-based. As to conditions: in vivo. The gist of the method: as §1
Data set [11] relates to Mus musculus. Briefly: Acute toxicity in Balb/C mouse assessed as change in serum chemistry at 37 mg/kg, ip administered thrice a week for 2 weeks measured 48 hrs after last dose. The data set is classed as organism-based. As to conditions: in vivo. Further details: dose 37 mg/kg, route intraperitoneal. The gist of the method:
as §2

Data set [12] deals with Mus musculus. Briefly: Acute toxicity in Balb/C mouse assessed as change in organ weight at 37 mg/kg, ip administered thrice a week for 2 weeks measured 48 hrs after last dose. As to conditions: in vivo. The data set is classed as organism-based. Further details: dose 37 mg/kg, route intraperitoneal. The gist of the method:
as §2

For data set [13], the system named is Mus musculus. Briefly: Acute toxicity in Balb/C mouse assessed as change in body weight at 37 mg/kg, ip administered thrice a week for 2 weeks measured 48 hrs after last dose. Further details: dose 37 mg/kg, route intraperitoneal. As to conditions: in vivo. It counts as organism-based. Summed up: as §2
For data set [14], the system named is Mus musculus. Briefly: Acute toxicity in Balb/C mouse assessed as change in serum chemistry at 25 mg/kg, ip administered BID for 5 days measured 48 hrs after last dose. On the set-up: dose 25 mg/kg, route intraperitoneal. The data set is classed as organism-based. As to conditions: in vivo. Summed up:
as §2

In data set [15] the test system is Mus musculus. Kind of data set: Toxicity in Balb/C mouse assessed as change in serum glucose levels at 10 to 40 mg/kg, ip administered thrice a week for 2 weeks measured 48 hrs after last dose. Further details: dose 10-40 mg/kg, route intraperitoneal. As to conditions: in vivo. The data set is classed as organism-based. Summed up: as §1
Data set [16] deals with Mus musculus. Kind of data set: Inhibition of PTEN expression in ip dosed Balb/C mouse white adipose tissue assessed as reduction of full length transcript administered thrice a week for 2 weeks measured 48 hrs after last dose […]. It counts as functional, organism-based.
In data set [17] the test system is Mus musculus. Kind of data set: Acute toxicity in Balb/C mouse assessed as change in body weight at 25 mg/kg, ip administered BID for 5 days measured 48 hrs after last dose. It counts as organism-based. On the set-up: dose 25 mg/kg, route intraperitoneal. As to conditions: in vivo. The gist of the method: as §2
For data set [18], the system named is Mus musculus. Kind of data set: Inhibition of PTEN expression in ip dosed Balb/C mouse white adipose tissue assessed as upregulation of isoform lacking exon administered thrice a week for 2 weeks measured 48 hrs after last dose […]. It counts as functional, organism-based.
For data set [19], the system named is Mus musculus. Briefly: Toxicity in Balb/C mouse assessed as change in blood urea nitrogen levels at 10 to 40 mg/kg, ip administered thrice a week for 2 weeks measured 48 hrs after last dose. The data set is classed as organism-based. Further details: dose 10-40 mg/kg, route intraperitoneal. As to conditions: in vivo. Summed up:
as §1

Activity calls are given as the source filed them. The calls are words filed in the database; no cut-off is given here.

`Cc1cn(CC(=O)N(CCNC(=O)CN(CCNC(=O)[C@H](CCCCN)N(CCNC(=O)[C@H](CCCCN)NC(=O)[C@H](CCCCN)NC(=O)[C@H](CCCCN)NC(=O)[C@H](CCCCN)NC(=O)[C@H](CCCCN)NC(=O)[C@H](CCCCN)NC(=O)[C@H](CCCCN)NC(=O)[C@@H](N)CCCCN)C(=O)Cn2cc(C)c(=O)[nH]c2=O)C(=O)Cn2ccc(N)nc2=O)CC(=O)NCCN(CC(=O)NCCN(CC(=O)NCCN(CC(=O)NCCN(CC(=O)NCCN(CC(=O)NCCN(CC(=O)NCCN(CC(=O)NCCN(CC(=O)NCCN(CC(=O)NCCN(CC(=O)NCCN(CC(=O)NCCN(CC(=O)NCCN(CC(=O)N[C@@H](CCCCN)C(N)=O)C(=O)Cn2cnc3c(N)ncnc32)C(=O)Cn2ccc(N)nc2=O)C(=O)Cn2cnc3c(N)ncnc32)C(=O)Cn2cc(C)c(=O)[nH]c2=O)C(=O)Cn2ccc(N)nc2=O)C(=O)Cn2cc(C)c(=O)[nH]c2=O)C(=O)Cn2cnc3c(N)ncnc32)C(=O)Cn2ccc(N)nc2=O)C(=O)Cn2cnc3c(N)ncnc32)C(=O)Cn2ccc(N)nc2=O)C(=O)Cn2cnc3c(=O)[nH]c(N)nc32)C(=O)Cn2cnc3c(N)ncnc32)C(=O)Cn2ccc(N)nc2=O)c(=O)[nH]c1=O`: the Activity result in data set [1] is listed as “Non-toxic”; in data set [2] it was “Non-toxic”; in data set [3], “Non-toxic”; in data set [4], “Non-toxic”; in data set [5], 145%; in data set [7], 185%. In addition, the Activity in data set [8] is given as 70%; in data set [9], “Non-toxic”; in [10], “Non-toxic”; in data set [11], “Non-toxic”; in data set [12], “Non-toxic”; in [13] it was “Non-toxic”. Also, the Activity result in data set [14] was “Non-toxic”; in data set [15], “Non-toxic”; in [16], “Dose-dependent effect”; in data set [17], “Non-toxic”; in [18], “Dose-dependent effect”; in data set [19], “Non-toxic”. Also, the inhibition entry in data set [6] is “inactive”.
